From PubChem
FXIIa inh 1536: inhibitors of human coagulation factor XIIa; P00748; purified FXIIa, Boc-QGR-AMC fluorogenic substrate, 2 h; inhibition, % at 5 µM; AID 800; 220,000 tested, 0.3% active; in the data active = inhibition above about 40%;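 note: 0% = enzyme with no compound and 100% = blank without enzyme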
FXIa inh 1536: blocks human coagulation factor XIa protease activity; P03951; purified FXIa, Boc-Glu-Ala-Arg-AMC fluorogenic substrate; inhibition, % at 5 µM; 220,000 tested, 0.14% active;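 active = inhibition of at least 40%; inactive = inhibition below 40%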;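 note: fluorescence of freed AMC excited at 355 nm; 0% = enzyme without compound and 100% = no enzyme blank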
Target sequence (P03951 19-387 limits assumed): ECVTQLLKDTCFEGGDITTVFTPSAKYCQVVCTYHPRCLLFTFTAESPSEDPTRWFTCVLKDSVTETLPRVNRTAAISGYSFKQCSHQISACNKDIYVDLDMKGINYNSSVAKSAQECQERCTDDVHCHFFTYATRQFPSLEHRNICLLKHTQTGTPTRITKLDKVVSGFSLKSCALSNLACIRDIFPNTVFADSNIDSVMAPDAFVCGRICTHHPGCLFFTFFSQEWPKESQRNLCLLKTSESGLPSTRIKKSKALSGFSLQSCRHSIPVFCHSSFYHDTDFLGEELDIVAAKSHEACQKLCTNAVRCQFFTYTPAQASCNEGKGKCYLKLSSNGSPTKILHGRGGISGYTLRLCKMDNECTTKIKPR
Target sequence (P03951 388-625 limits assumed): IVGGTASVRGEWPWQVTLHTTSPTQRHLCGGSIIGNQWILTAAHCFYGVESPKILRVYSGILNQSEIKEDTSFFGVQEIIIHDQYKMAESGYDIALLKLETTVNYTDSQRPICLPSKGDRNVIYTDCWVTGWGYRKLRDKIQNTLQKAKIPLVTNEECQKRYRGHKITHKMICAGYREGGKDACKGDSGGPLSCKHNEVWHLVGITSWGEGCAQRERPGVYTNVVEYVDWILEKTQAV
Platelet DG rel: platelet dense granule release activity | inhibition, %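 (compounds screened at 7.5 µM in platelet-rich plasma)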 | 300,000 tested, 0.22% active | AID 1663 | human platelet-rich plasma, SFLLRN dense granule ATP release, luminescence;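 active = mean replicate score, as percent of positive control, at or above 50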
Wee1 degr inh: human Wee1 degradation inhibition, primary screen; P30291; HeLa Luc-Wee1K328M stability, luciferase luminescence; 100% = proteasome inhibitor MG132 effect; reporter increase, % at 5 µM; 220,000 tested, 1.2% active; AID 1321;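 active = activation above the mean of all tested compounds plus 3 SD, set per screening run, cut at about 8.8% in these data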;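 note: cells exposed to compound for 20 h before luminescence read; 0% = DMSO alone and 100% = MG132 at 30 µM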
thrombin 1536: inhibitors of human thrombin. inhibition, % at 5 µM. 220,000 tested, 0.26% active. AID 1046. alpha-thrombin, Boc-VPR-AMC fluorogenic substrate cleavage. P00734;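 active = inhibition at or above 40%; inactive = inhibition below 40%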;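 note: 0% = enzyme with no compound and 100% = wells without enzyme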
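Material: human alpha-thrombin enzyme / Medium: pH 7.5 Tris (50 mM) with NaCl 150 mM, Tween 20 0.05% / Compound: single-point dosing at 5 µM, 0.2% DMSO / Incubation: enzyme reaction carried out at room temperature / Detection: AMC fluorescence, 355/460 nm / Read-out basis: percent inhibition scaled between no-compound controls and no-enzyme blanks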
KLK5 inh: inhibitors of human kallikrein 5; recombinant hK5, fluorogenic AMC substrate cleavage; inhibition, % at 5 µM; Q9Y337; AID 873; 210,000 tested, 0.59% active;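 active = inhibition of 40% or more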;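 note: 0% = enzyme controls without compound and 100% = no-enzyme blanks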
* marks the source's active call; other numbers are inactive results; ! = not confirmed by another sample. The list is not random: actives were taken first. Their share in the collection is about 1.8%.

Results for CCCN1C=CC(=CC=C(C#N)C#N)C=C1 ?
FXIIa inh 1536: 22; FXIa inh 1536: 20; Platelet DG rel: -6; Wee1 degr inh: 3; thrombin 1536: 4; KLK5 inh: 67*

Results for COc1ccc(NC2CC(=O)N(c3cc([N+](=O)[O-])ccc3C)C2=O)cc1 (stereo not drawn) ?
FXIIa inh 1536: 1; FXIa inh 1536: -5; Platelet DG rel: 1; Wee1 degr inh: 1; thrombin 1536: -14; KLK5 inh: -4

Results for O=C(CCl)Nc1ccccc1C(=O)Nc1ccc2c(c1)OCO2 ?
FXIIa inh 1536: 25; FXIa inh 1536: 28; Platelet DG rel: 55*; Wee1 degr inh: 1; thrombin 1536: 16; KLK5 inh: 42*

What do the screens show for `CCOc1cc(Cl)c(S(=O)(=O)NCCCn2ccnc2)cc1Cl`?
Platelet DG rel: -2

Results for COc1ccc(NC(=O)c2ccco2)cc1NC(=O)c1cc2ccccc2o1 ?
FXIIa inh 1536: 3; FXIa inh 1536: -1; Platelet DG rel: -7; Wee1 degr inh: 2; thrombin 1536: 21; KLK5 inh: 54*

How did NC(N)=NCC(O)CN(c1ccccc1)c1ccccc1 (stereo not drawn) do in these assays?
FXIIa inh 1536: 7; FXIa inh 1536: 5; Platelet DG rel: -3; Wee1 degr inh: 1; thrombin 1536: -1; KLK5 inh: -5

What do the screens show for `CCOC(=O)c1cccc(NC(=O)C2CCN(S(=O)(=O)c3cccs3)CC2)c1`?
FXIIa inh 1536: 18; FXIa inh 1536: 5; Platelet DG rel: -4; Wee1 degr inh: -2; thrombin 1536: 4; KLK5 inh: -9

What do the screens show for `Cc1nnc(NC(=O)CSc2cn(CCNC(=O)c3ccccc3)c3ccccc23)s1`?
FXIIa inh 1536: 8; FXIa inh 1536: 4; Platelet DG rel: 58*; Wee1 degr inh: 4; thrombin 1536: -1; KLK5 inh: -7

What do the screens show for `Cc1occc1C(=O)N/N=C/c1ccc(-c2ccccc2)cc1`?
Platelet DG rel: 93*

Results for O=C1OCC2OC(O)C(O)C(O)C2OC(=O)c2cc(O)c(O)c(O)c2-c2c(O)c(O)c3oc(=O)c4c(c(O)c(O)c5oc(=O)c2c3c54)-c2c1cc(O)c(O)c2O (stereo not drawn) ?
FXIIa inh 1536: -3; FXIa inh 1536: 59*; thrombin 1536: -4; KLK5 inh: 23

How did COc1ccc(NC(=O)N2CCc3ccccc3C2)c(OC)c1 do in these assays?
Platelet DG rel: -7

What do the screens show for `CN(C)C(CNC(=O)c1cc(S(=O)(=O)N(C)c2ccccc2)ccc1Cl)c1cccs1` (stereo not drawn)?
FXIIa inh 1536: 10; FXIa inh 1536: -3; Platelet DG rel: -3; Wee1 degr inh: 0; thrombin 1536: 7; KLK5 inh: -7

What do the screens show for `O=S1(=O)[C@H]2C[C@@H]3C=C[C@@]2(CN1Cc1cccc(F)c1)O3`?
Platelet DG rel: 5

Results for CCc1ccc2[nH]c(O)c(N=Nc3nc(-c4ccccc4)cs3)c2c1 ?
FXIIa inh 1536: 15; FXIa inh 1536: 5; Platelet DG rel: 0; Wee1 degr inh: 9.7*; thrombin 1536: 4; KLK5 inh: -27

Results for Cc1nn(C(C)C(=O)NCCc2ccccc2)c(=O)c2cc3occc3n12 (stereo not drawn) ?
Platelet DG rel: 4

How did CCCCNC(=O)Nc1ccc(C2SCCS2)cc1 do in these assays?
FXIIa inh 1536: 11; FXIa inh 1536: 6; Platelet DG rel: 8; Wee1 degr inh: 1; thrombin 1536: 20; KLK5 inh: 60*

What do the screens show for `Cc1occc1C(=O)N/N=C/C=C\c1ccccc1[N+](=O)[O-]`?
FXIIa inh 1536: 15; FXIa inh 1536: 3; Platelet DG rel: -1; Wee1 degr inh: 2; thrombin 1536: 2; KLK5 inh: 3

Results for CCCn1cc(C(=O)OCC)c(=O)c2cc(F)c(F)cc21 ?
FXIIa inh 1536: 31; FXIa inh 1536: 65*; Platelet DG rel: 12; Wee1 degr inh: -2; thrombin 1536: 4; KLK5 inh: 23

What do the screens show for `c1coc(-c2nc3ccccc3nc2-c2ccco2)c1`?
FXIIa inh 1536: 45*; FXIa inh 1536: 13; Platelet DG rel: -3; Wee1 degr inh: -4; thrombin 1536: 16; KLK5 inh: 12

Results for O=C(Nc1cccc([N+](=O)[O-])c1)c1cc2ccccc2cc1O ?
FXIIa inh 1536: 8; FXIa inh 1536: 4; Platelet DG rel: -10; Wee1 degr inh: 10*; thrombin 1536: 0; KLK5 inh: 0

How did COc1ccc(OCc2nc3ccccc3[nH]2)cc1 do in these assays?
FXIIa inh 1536: 12; FXIa inh 1536: -3; Platelet DG rel: 11; Wee1 degr inh: 7; thrombin 1536: 1; KLK5 inh: -1

How did CCCCOc1ccc(C(=O)N2CCN(CC(=O)Nc3ccc(C)cc3)CC2)cc1OC do in these assays?
Platelet DG rel: 2

What do the screens show for `O=C(NCCN1CCN(c2ccccc2)CC1)C1CCN(S(=O)(=O)c2cccc3nsnc23)CC1`?
FXIIa inh 1536: 3; FXIa inh 1536: -8; Platelet DG rel: 0; Wee1 degr inh: 2; thrombin 1536: 2; KLK5 inh: -12

Results for Cc1ccc(NS(=O)(=O)c2ccc(C(=O)OCC(=O)Nc3cc(C)on3)cc2)cc1 ?
FXIIa inh 1536: 30; FXIa inh 1536: 102*; Platelet DG rel: 9; Wee1 degr inh: 4; thrombin 1536: 15; KLK5 inh: 48*

Results for Cc1ccccc1C(=O)NC1CCN(CC(=O)N2CCCCC2C)CC1 (stereo not drawn) ?
Platelet DG rel: 4

How did CN(c1ccccc1)S(=O)(=O)c1ccc(NC(=S)NC(=O)c2ccccc2)cc1 do in these assays?
FXIIa inh 1536: 95*; FXIa inh 1536: 4; Platelet DG rel: -2; Wee1 degr inh: 1; thrombin 1536: -4; KLK5 inh: -12

How did Cc1cccc(NC(=O)Nc2ccc3c(c2)N(C)C(=O)CS3)n1 do in these assays?
FXIIa inh 1536: 8; FXIa inh 1536: -1; Platelet DG rel: 21; Wee1 degr inh: 3; thrombin 1536: 31; KLK5 inh: 58*

Results for O=C(CNCc1ccc(Cl)cc1)Nc1ccc2c(c1)OCCO2 ?
FXIIa inh 1536: 10; FXIa inh 1536: 0; Platelet DG rel: 2; Wee1 degr inh: 0; thrombin 1536: -2; KLK5 inh: 1

How did COc1cccc(CNC(=O)c2cc(S(=O)(=O)N3CCCC3)cn2C)c1 do in these assays?
Platelet DG rel: 57*

What do the screens show for `CCN(CC)c1ccc(/C=N/NC(=O)c2ccoc2C)c(O)c1`?
FXIIa inh 1536: 5; FXIa inh 1536: 0; Platelet DG rel: 117*; Wee1 degr inh: -4; thrombin 1536: -13; KLK5 inh: -5

Results for Cc1ccc(OCC(=O)Oc2ccc(C)c(C)c2)cc1 ?
Platelet DG rel: 6

Results for CCCN(CCC)CCCNS(=O)(=O)c1ccc2c(c1)oc(=O)n2C ?
FXIIa inh 1536: 26; FXIa inh 1536: 10; Platelet DG rel: -6; Wee1 degr inh: -3; thrombin 1536: 0; KLK5 inh: 1

What do the screens show for `COc1ccccc1CNCC(=O)Nc1ccc(C#N)cc1`?
Platelet DG rel: 2

Results for CC(=O)n1c(=O)oc2ccccc21 ?
Platelet DG rel: 12
